# Source: ChEMBL document CHEMBL1126113, “Para-substituted Phe3 deltorphin analogues: enhanced selectivity of halogenated derivatives for delta opioid receptor sites” (J Med Chem, 1992)
# Key:
# [1] = molecular target: Delta-type opioid receptor (Rattus norvegicus, UniProt P33533); assay: Binding affinity against opioid receptor delta in rats by displacing [3H]DPDPE
# Cavia porcellus = species: Cavia porcellus; assay: Concentration required to inhibit electrically induced twitch by 50% in guinea pig ileum(GPI).; format: functional
# Mus musculus = species: Mus musculus; assay: Concentration required to inhibit electrically induced twitch by 50% in mouse vas deferens(MVD).; format: functional
# In short: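 Mouse vas deferens field-stimulated at 0.1 Hz, 1 ms, 40 V; twitch recorded with an isometric transducer. Peptide doses added to the aerated bath, with three to four washes at 10-min intervals between doses. IC50 from log-dose curves, normalized against a dermorphin or morphine standard run on each tissue.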
# Mu-type opioid receptor = Mu-type opioid receptor (Rattus norvegicus, UniProt P33535); assay: Binding affinity against opioid receptor mu in rats by displacing [3H]-DAGO
# Chain of Mu-type opioid receptor (P33535 whole entry): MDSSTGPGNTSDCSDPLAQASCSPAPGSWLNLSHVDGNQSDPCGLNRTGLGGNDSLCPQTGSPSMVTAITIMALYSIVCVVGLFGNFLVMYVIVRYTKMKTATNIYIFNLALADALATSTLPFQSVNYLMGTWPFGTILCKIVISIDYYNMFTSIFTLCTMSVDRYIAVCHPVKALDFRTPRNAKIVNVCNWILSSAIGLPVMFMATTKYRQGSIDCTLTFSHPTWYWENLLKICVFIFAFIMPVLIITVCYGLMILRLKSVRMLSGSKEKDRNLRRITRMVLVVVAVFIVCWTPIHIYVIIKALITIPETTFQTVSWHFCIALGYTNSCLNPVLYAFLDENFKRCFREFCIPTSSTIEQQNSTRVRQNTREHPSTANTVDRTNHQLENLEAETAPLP
# Chain of Delta-type opioid receptor (P33533 whole entry): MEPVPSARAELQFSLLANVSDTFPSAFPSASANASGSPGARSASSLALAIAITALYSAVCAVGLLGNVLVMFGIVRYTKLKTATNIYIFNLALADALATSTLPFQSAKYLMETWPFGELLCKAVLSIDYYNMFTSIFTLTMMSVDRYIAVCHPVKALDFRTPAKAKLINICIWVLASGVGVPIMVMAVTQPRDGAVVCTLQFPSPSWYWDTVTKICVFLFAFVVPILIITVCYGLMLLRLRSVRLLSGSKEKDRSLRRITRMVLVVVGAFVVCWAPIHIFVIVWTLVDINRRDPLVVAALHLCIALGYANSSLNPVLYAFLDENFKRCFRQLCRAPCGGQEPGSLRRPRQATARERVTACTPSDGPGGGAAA
SMILES,Ki [1] [nM],IC50 (Cavia porcellus) [nM],IC50 (Mus musculus) [nM],Ki (Mu-type opioid receptor) [nM]
CC(C)[C@H](NC(=O)[C@H](CC(=O)O)NC(=O)[C@H](Cc1ccc(Br)cc1)NC(=O)[C@@H](C)NC(=O)[C@@H](N)Cc1ccc(O)cc1)C(=O)N[C@H](C(=O)NCC(N)=O)C(C)C,2.39,7000,1.1,4790
CC(C)[C@H](NC(=O)[C@H](CC(=O)O)NC(=O)[C@H](Cc1ccc(N)cc1)NC(=O)[C@@H](C)NC(=O)[C@@H](N)Cc1ccc(O)cc1)C(=O)N[C@H](C(=O)NCC(N)=O)C(C)C,33.9,> 10000,1100,506
CC(C)[C@H](NC(=O)[C@H](CCC(=O)O)NC(=O)[C@H](Cc1ccc(N)cc1)NC(=O)[C@@H](C)NC(=O)[C@@H](N)Cc1ccc(O)cc1)C(=O)N[C@H](C(=O)NCC(N)=O)C(C)C,48.1,> 10000,300,2460
CC(C)[C@H](NC(=O)[C@H](CC(=O)O)NC(=O)[C@H](Cc1ccc(I)cc1)NC(=O)[C@@H](C)NC(=O)[C@@H](N)Cc1ccc(O)cc1)C(=O)N[C@H](C(=O)NCC(N)=O)C(C)C,1.62,> 10000,17,1410
CC(C)[C@H](NC(=O)[C@H](CC(=O)O)NC(=O)[C@H](Cc1ccc([N+](=O)[O-])cc1)NC(=O)[C@@H](C)NC(=O)[C@@H](N)Cc1ccc(O)cc1)C(=O)N[C@H](C(=O)NCC(N)=O)C(C)C,71.8,> 10000,1200,2390
CC(C)[C@H](NC(=O)[C@H](CCC(=O)O)NC(=O)[C@H](Cc1ccc([N+](=O)[O-])cc1)NC(=O)[C@@H](C)NC(=O)[C@@H](N)Cc1ccc(O)cc1)C(=O)N[C@H](C(=O)NCC(N)=O)C(C)C,101,> 10000,430,1430
CC(C)[C@H](NC(=O)[C@H](CC(=O)O)NC(=O)[C@H](Cc1ccc(F)cc1)NC(=O)[C@@H](C)NC(=O)[C@@H](N)Cc1ccc(O)cc1)C(=O)N[C@H](C(=O)NCC(N)=O)C(C)C,0.51,1100,3.5,554
CC(C)[C@H](NC(=O)[C@H](CC(=O)O)NC(=O)[C@H](Cc1ccc(Cl)cc1)NC(=O)[C@@H](C)NC(=O)[C@@H](N)Cc1ccc(O)cc1)C(=O)N[C@H](C(=O)NCC(N)=O)C(C)C,1.58,1800,0.16,287
CC(C)[C@H](NC(=O)[C@H](CC(=O)O)NC(=O)[C@H](Cc1ccccc1)NC(=O)[C@@H](C)NC(=O)[C@@H](N)Cc1ccc(O)cc1)C(=O)N[C@H](C(=O)NCC(N)=O)C(C)C [DELTORPHIN C],0.24,420,0.14,272
CC(C)[C@H](NC(=O)[C@H](CCC(=O)O)NC(=O)[C@H](Cc1ccccc1)NC(=O)[C@H](C)NC(=O)[C@@H](N)Cc1ccc(O)cc1)C(=O)N[C@H](C(=O)NCC(=O)O)C(C)C [DELTORPHINE II],0.12,5200,0.75,
